Measurements taken from ChEMBL document CHEMBL4368903, “Identification of GSK3186899/DDD853651 as a Preclinical Development Candidate for the Treatment of Visceral Leishmaniasis” (J Med Chem, 2019).
Values after ≈ are worked out from the molar mass of the structure shown. Values belong to the molecule of their own block, whether it stands above or below them.

How the values were obtained:
[1] = Intrinsic clearance in CD1 mouse liver microsomes at 0.5 uM after 3 to 30 mins in presence of NADPH by UPLC-MS/MS analysis; type: ADME, Microsome
Summary of the method: (§1)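 0.5 μM compound with female CD1 mouse or human liver microsomes, started with excess NADPH in 50 mM potassium phosphate pH 7.4. Aliquots at 0, 3, 6, 9, 15 and 30 min quenched in acetonitrile with internal standard. UPLC-MS/MS; rate constant from exponential decay of compound/IS ratio. Verapamil as positive control.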

THP-1 = assay: Cytotoxicity against human THP1 cells; type: cell-based
HepG2 = assay: Cytotoxicity against human HepG2 cells; type: cell-based
[2] = Mean AUClast in Sprague-Dawley rat at 100 mg/kg, po measured up to 24 hrs by UPLC-MS/MS analysis; type: ADME, organism-based; parameters: dose 100 mg/kg, time < 24 hr, route oral; details: in vivo
Summary of the method: (§2)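 Male Sprague–Dawley rats (n=3) given oral gavage as 1% methylcellulose suspension at 10, 100 or 300 mg/kg. Tail-vein blood at 0.25–24 h into K-EDTA, diluted in 0.1N Hepes and stored at −20 °C. Protein precipitation, then LC-MS/MS (range 2.90–2860 ng/mL). AUC0–t by linear up-log down trapezoidal rule.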

[3] = Fraction unbound in CD1 mouse plasma at 10 ug/ml after 15 mins by UPLC-MS/MS analysis; type: ADME, cell-free
Leishmania donovani [4] = assay: Antileishmanial activity against Leishmania donovani […] in human THP1 cells by intramacrophage assay; type: functional, organism-based; details: for EC50: Leishmania donovani, THP-1
[5] = Mean AUClast in Sprague-Dawley rat at 300 mg/kg, po measured up to 24 hrs by UPLC-MS/MS analysis; type: ADME, organism-based; parameters: dose 300 mg/kg, time < 24 hr, route oral; details: in vivo; summary of the method: as §2
Leishmania donovani [6] = assay: Antileishmanial activity against Leishmania donovani LV9 amastigotes infected in BALB/c mouse assessed as suppression of parasite load within liver at 100 mg/kg, po administered bid for 5 days relative to control; type: functional
Summary of the method: (§3)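 Female BALB/c mice, 5 per group, infected i.v. with about 2×10^7 L. donovani LV9 amastigotes harvested from infected hamster spleen. Oral dosing starts day 7 post-infection, in 0.5% HPMC/0.4% Tween 80/0.5% benzyl alcohol, or 10% DMSO/60% PEG400/30% water for the 5-day 50 mg/kg regimen. Dosing solutions made fresh daily. Killed day 14 (5-day) or 19 (10-day). Liver smears give LDU (amastigotes/500 nucleated cells × organ weight). Mean LDU compared with vehicle control gives % suppression.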

[7] = Fraction unbound in human plasma at 10 ug/ml after 15 mins by UPLC-MS/MS analysis; type: ADME, cell-free
[8] = Solubility of compound in fasted simulated intestinal fluid at 1 mg after 4 hrs by HPLC-UV analysis; type: physicochemical; details: for solubility at 4 h: fasted simulated intestinal fluid; for solubility: 4 h
Summary of the method: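 1 mg solid shaken in 1 mL FaSSIF (3 mM sodium taurocholate, 0.75 mM lecithin, phosphate buffer pH 6.5) at 900 rpm for 4 h at room temperature, then filtered. Supernatant quantified by HPLC-UV against single-point DMSO calibration. Range 1–1000 μg/mL.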

Leishmania donovani [9] = assay: Antileishmanial activity against Leishmania donovani LV9 amastigotes infected in BALB/c mouse assessed as suppression of parasite load within liver at 10 mg/kg, po administered bid for 10 days relative to control; type: functional; summary of the method: as §3
[10] = Intrinsic clearance in human liver microsomes at 0.5 uM after 3 to 30 mins in presence of NADPH by UPLC-MS/MS analysis; type: ADME, Microsome; summary of the method: as §1
[11] = Kinetic aqueous solubility of the compound in phosphate buffer at pH 7.4 by CLND assay; type: physicochemical; details: for solubility kinetic: phosphate buffer, read-out: Kinetic_solubility; for Kinetic_solubility: buffer
Summary of the method: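 From 10 mM DMSO stock diluted 1:20 into pH 7.4 PBS, equilibrated 1 h at RT, filtered. Filtrate quantified by calibrated flow-injection CLND. Dynamic range 1–500 μM.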

Leishmania donovani [12] = assay: Antileishmanial activity against Leishmania donovani LV9 amastigotes infected in BALB/c mouse assessed as suppression of parasite load within liver at 50 mg/kg, po administered bid for 10 days relative to control; type: functional; summary of the method: as §3
[13] = Mean AUClast in Sprague-Dawley rat at 10 mg/kg, po measured up to 24 hrs by UPLC-MS/MS analysis; type: ADME, organism-based; parameters: dose 10 mg/kg, time < 24 hr, route oral; details: in vivo; summary of the method: as §2
Leishmania donovani [14] = assay: Antileishmanial activity against Leishmania donovani LV9 amastigotes infected in BALB/c mouse assessed as suppression of parasite load within liver at 25 mg/kg, po administered bid for 10 days relative to control; type: functional; summary of the method: as §3
[15] = Lipophilicity, log D of the compound at pH 7.4 assessed as chromatographic hydrophobicity index; type: physicochemical; details: buffer
Summary of the method: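 Reversed-phase C18 HPLC with fast acetonitrile gradient. CHI taken from gradient retention time via a calibration line of standards. ChromLogD = 0.0857 × CHI − 2.00.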

[16] = Oral bioavailability in BALB/c mouse at 10 mg/kg measured up to 24 hrs by UPLC-MS/MS analysis; type: ADME, organism-based; details: in vivo
[17] = AUClast in BALB/c mouse at 10 mg/kg, po measured up to 24 hrs by UPLC-MS/MS analysis; type: ADME, organism-based; parameters: time < 24 hr, dose 10 mg/kg, route oral; details: in vivo
Summary of the method: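 Female Balb/c mice (n=3) dosed orally in 10% (v/v) DMSO, 60% PEG 400, 30% deionized water. AUC0–last (to last measurement) derived from the mean blood concentration–time curve.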

[18] = Volume of distribution at steady state in BALB/c mouse at 10 mg/kg, po measured up to 24 hrs by UPLC-MS/MS analysis; type: ADME, organism-based; details: in vivo
Summary of the method: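 Female Balb/c mice (n = 3) were dosed in 10% (v/v) DMSO, 60% PEG 400 and 30% deionized water. Compound in blood was quantified by UPLC-MS/MS, and parameters were derived from the mean blood concentration–time curve.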

[19] = Dissociation constant, pKa of the compound by UV-spectroscopy; type: physicochemical
Summary of the method: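 Sirius T3 acid–base titration with UV read-out: 5 μL of 10 mM sample, absorbance over 54 pH values in about 5 min. Methanol cosolvent with Yasuda–Shedlovsky extrapolation used when precipitation occurred.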

Leishmania donovani [20] = assay: Antileishmanial activity against Leishmania donovani LV9 amastigotes infected in BALB/c mouse assessed as suppression of parasite load within liver at 50 mg/kg, po administered bid for 5 days relative to control; type: functional; summary of the method: as §3
[21] = Blood clearance in BALB/c mouse at 10 mg/kg, […] measured up to 24 hrs by UPLC-MS/MS analysis; type: ADME, organism-based; details: whole blood
[22] = Cmax in BALB/c mouse at 10 mg/kg, po measured up to 24 hrs by UPLC-MS/MS analysis; type: ADME, organism-based; parameters: dose 10 mg/kg, route oral; details: in vivo
Summary of the method: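 Single oral dose to female Balb/c mice (n=3) in 10% DMSO/60% PEG400/30% water. Blood sampled at 0.08–24 h and mixed with two volumes of water. Compound quantified by UPLC-MS/MS. Parameters taken from the mean blood concentration–time curve.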

[23] = Permeability of the compound by artificial membrane permeability assay; type: ADME; details: PAMPA; read-out: permeability
Leishmania donovani [24] = assay: Antileishmanial activity against Leishmania donovani axenic amastigote; type: functional, organism-based

Structure (SMILES): O=S(=O)(CCC(F)(F)F)N[C@H]1CC[C@H](Nc2ncc3c(-c4cncnc4)n[nH]c3n2)CC1
chromatographic logD [15]: 3 | EC50 (Leishmania donovani [4]): 6.31 µM | solubility kinetic [11]: 11 µM (≈ 5.18 µg/mL)

Structure (SMILES): COc1nc(N[C@H]2CC[C@H](NS(=O)(=O)CC3CCCO3)CC2)nc2[nH]nc(N3CCOCC3)c12 (stereo in doubt; 35)
EC50 (Leishmania donovani [4]): 6.31 µM | solubility [8]: 208 µg/mL (≈ 420 µM) | Kinetic_solubility [11]: 421 µM

Structure (SMILES): O=S(=O)(CCC(F)(F)F)N[C@H]1CC[C@H](Nc2ncc3c(N4CCNCC4)n[nH]c3n2)CC1
chromatographic logD [15]: 1.6 | EC50 (Leishmania donovani [4]): 31.6 µM | solubility kinetic [11]: 346 µM (≈ 165 µg/mL)

Structure (SMILES): COc1nc(N[C@H]2CC[C@H](NS(=O)(=O)CC3CCCO3)CC2)nc2[nH]nc(N3CCOCC3)c12 (stereo in doubt; 34)
pEC50 (Leishmania donovani [4]): 5.4 | solubility at 4 h [8]: 283 µg/mL (≈ 571 µM) | solubility kinetic [11]: 412 µM (≈ 204 µg/mL)

Structure (SMILES): O=S(=O)(CCC(F)(F)F)N[C@H]1CC[C@H](Nc2ncc3c(C4CCOCC4)n[nH]c3n2)CC1
chromatographic logD [15]: 3.2 | EC50 (Leishmania donovani [4]): 3.16 µM | solubility kinetic [11]: 35 µM (≈ 16.7 µg/mL)

Structure (SMILES): O=S(=O)(CCC(F)(F)F)N[C@H]1CC[C@H](Nc2ncc3c(N4CCCC4)n[nH]c3n2)CC1
chromatographic logD [15]: 4 | EC50 (Leishmania donovani [4]): 2 µM | solubility kinetic [11]: 12 µM (≈ 5.54 µg/mL)

Structure (SMILES): CC1COCCN1c1n[nH]c2nc(N[C@H]3CC[C@H](NS(=O)(=O)CCC(F)(F)F)CC3)ncc12 (stereo in doubt; 36)
pEC50 (Leishmania donovani [4]): 5.6 | solubility at 4 h [8]: 88 µg/mL (≈ 179 µM) | solubility kinetic [11]: ≥ 310 µM

Structure (SMILES): O=S(=O)(CCC(F)(F)F)N[C@H]1CC[C@H](Nc2ncc3c(N4CCOCC4)n[nH]c3n2)CC1
pKa [19]: 3.7 | chromatographic logD [15]: 3 | EC50 (Leishmania donovani [4]): 3.16 µM | solubility at 4 h [8]: 7 µg/mL (≈ 14.7 µM) | solubility kinetic [11]: 259 µM (≈ 124 µg/mL)

Structure (SMILES): CC(C)CC(=O)c1sc(NC2CCCCC2)nc1N
EC50 (Leishmania donovani [24]): 50.1 µM

Structure (SMILES): CC(C)Cc1n[nH]c2nc(N[C@H]3CC[C@H](NC(=O)Cc4ccccc4)CC3)ncc12
CLH [1]: 9.5 mL/min/g | EC50 (THP-1): > 50.1 µM | EC50 (HepG2): 50.1 µM | EC50 (Leishmania donovani [4]): > 50.1 µM | CLH [10]: 1.9 mL/min/g

Structure (SMILES): C[C@@H]1CN(c2n[nH]c3nc(N[C@H]4CC[C@H](NS(=O)(=O)CCC(F)(F)F)CC4)ncc23)CCO1
EC50 (Leishmania donovani [4]): 5.01 µM | solubility at 4 h [8]: 23 µg/mL (≈ 46.8 µM) | solubility kinetic [11]: 52 µM (≈ 25.6 µg/mL)

Further lines, with some results ahead:

CLH [1]: 0.9 mL/min/g | AUC(0-t) at 24 h [2]: 2960 ng·h/mL | fraction unbound at 0.25 h, 10 ug/ml [3]: 0.37 | EC50 (Leishmania donovani [4]): 0.501 µM | AUC(0-t) at 24 h [5]: 2380 ng·h/mL | fraction unbound at 0.25 h, 10 ug/ml [7]: 0.33 | solubility at 4 h [8]: 9 µg/mL (≈ 20.6 µM) | CLH [10]: 1.8 mL/min/g | solubility kinetic [11]: 328 µM (≈ 144 µg/mL) | AUC(0-t) at 24 h [13]: 162 ng·h/mL
Structure (SMILES): CC(C)CS(=O)(=O)N[C@H]1CC[C@H](Nc2ncc3c(N4CCOCC4)n[nH]c3n2)CC1
EC50 (THP-1): > 50.1 µM | EC50 (HepG2): > 100 µM | Activity (Leishmania donovani [6]): 94% | Activity (Leishmania donovani [9]): 36% | Activity (Leishmania donovani [12]): 97% | Activity (Leishmania donovani [14]): 74%

EC50 (Leishmania donovani [4]): 1.26 µM | solubility at 4 h [8]: 53 µg/mL (≈ 104 µM) | solubility kinetic [11]: 311 µM (≈ 158 µg/mL)
Structure (SMILES): COc1nc(N[C@H]2CC[C@H](NS(=O)(=O)CCC(F)(F)F)CC2)nc2[nH]nc(N3CCOCC3)c12

EC50 (Leishmania donovani [4]): 2 µM | solubility [8]: 118 µg/mL (≈ 240 µM) | Kinetic_solubility [11]: >= 292 uM
Structure (SMILES): CC1COCCN1c1n[nH]c2nc(N[C@H]3CC[C@H](NS(=O)(=O)CCC(F)(F)F)CC3)ncc12 (stereo in doubt; 37)

bioavailability [16]: 44% | CLH [1]: 0.6 mL/min/g | AUC(0-t) at 24 h [17]: 17400 ng·h/mL | Vdss [18]: 0.9 L/kg | pKa [19]: 3.2 | fraction unbound at 0.25 h, 10 ug/ml [3]: 0.13 | EC50 (Leishmania donovani [4]): 0.501 µM | fraction unbound at 0.25 h, 10 ug/ml [7]: 0.08 | CL/F [21]: 4 mL/min/kg | solubility at 4 h [8]: < 1 µg/mL | Cmax [22]: 1910 ng/mL | CLH [10]: < 0.5 mL/min/g | solubility kinetic [11]: 8 µM (≈ 3.76 µg/mL) | Papp [23]: 44 ×10⁻⁶ cm/s
Structure (SMILES): O=S(=O)(CCC(F)(F)F)N[C@H]1CC[C@H](Nc2ncc3c(-c4ccccn4)n[nH]c3n2)CC1
EC50 (THP-1): 50.1 µM | EC50 (HepG2): > 100 µM | Activity (Leishmania donovani [20]): 85%

chromatographic logD [15]: 4.4 | EC50 (Leishmania donovani [4]): 1.58 µM | solubility kinetic [11]: 46 µM (≈ 21.9 µg/mL)
Structure (SMILES): O=S(=O)(CCC(F)(F)F)N[C@H]1CC[C@H](Nc2ncc3c(N4CCCCC4)n[nH]c3n2)CC1
